In test [1] the target is Receptor tyrosine-protein kinase erbB-2 (Homo sapiens) (UniProt P04626). The experiment in a line: Inhibition of human ERBB2 expressed in Sf9 cells at 10 uM; values are per cent of control.
Test [2] concerns the target T1, Protein kinase C epsilon type (Mus musculus) (UniProt P16054).
T1 sequence (whole entry): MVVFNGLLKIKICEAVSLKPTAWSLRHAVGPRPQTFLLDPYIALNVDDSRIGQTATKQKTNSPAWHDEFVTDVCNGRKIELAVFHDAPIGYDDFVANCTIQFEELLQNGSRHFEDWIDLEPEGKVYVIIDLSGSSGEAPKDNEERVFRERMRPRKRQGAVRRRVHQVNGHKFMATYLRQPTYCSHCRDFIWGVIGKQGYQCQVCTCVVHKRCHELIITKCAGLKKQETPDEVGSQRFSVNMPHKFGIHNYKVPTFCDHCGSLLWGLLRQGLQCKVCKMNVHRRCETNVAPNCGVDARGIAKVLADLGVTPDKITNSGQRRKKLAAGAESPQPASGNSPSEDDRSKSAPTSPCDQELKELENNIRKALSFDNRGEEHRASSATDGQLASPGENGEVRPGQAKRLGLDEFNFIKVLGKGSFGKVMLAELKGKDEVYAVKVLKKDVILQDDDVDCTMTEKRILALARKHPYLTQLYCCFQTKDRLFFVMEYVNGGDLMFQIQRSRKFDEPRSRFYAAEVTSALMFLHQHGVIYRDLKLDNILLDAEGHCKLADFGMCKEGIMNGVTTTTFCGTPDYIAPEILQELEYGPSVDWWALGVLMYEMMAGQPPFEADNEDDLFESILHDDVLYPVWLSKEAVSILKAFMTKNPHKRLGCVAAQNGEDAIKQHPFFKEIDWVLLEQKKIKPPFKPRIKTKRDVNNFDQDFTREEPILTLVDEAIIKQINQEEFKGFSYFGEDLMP
The test is described as follows: Inhibition of mouse PKC epsilon expressed in Sf9 cells at 10 uM; values are per cent of control.

The target of test [3] is Angiopoietin-1 receptor (Homo sapiens) (UniProt Q02763). The test is described as follows: Inhibition of human TIE2 expressed in Sf9 cells at 100 uM; values are per cent of control.
The target in test [4] is T2, Cyclin-dependent kinase 1/cyclin B (Homo sapiens) (UniProt P06493+P14635+Q8WWL7+O95067). The test is described as follows: Inhibition of human CDK1/cycB expressed in Sf9 cells at 100 uM; values are per cent of control.
Test [5] addresses Protein kinase C gamma type (Rattus norvegicus) (UniProt P63319). The test is described as follows: Inhibition of rat PKC gamma expressed in Sf9 cells at 100 uM. To be noted: values are per cent of control.
The target of test [6] is Tubulin (Sus scrofa) (UniProt P02554+P02550). The test is described as follows: Inhibition of tubulin polymerization in porcine brain upto 10 uM. The procedure, abridged:
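Microtubule protein isolated from porcine brain, 1 mg/mL, polymerized 20 min at 37 °C in PIPES buffer with 10 mM GTP, pH 6.8. Turbidity followed at 360 nm; assembly compared with an effector-free control.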

In test [7] the target is CDK6/cyclin D1 (Homo sapiens) (UniProt P24385+Q00534). The test is described as follows: Inhibition of human CDK6/cycD1 expressed in Sf9 cells at 10 uM; values are per cent of control.
The target of test [8] is Vascular endothelial growth factor receptor 2 (Homo sapiens, UniProt P35968). The test is described as follows: Inhibition of human VEGFR2 expressed in Sf9 cells at 10 uM; values are per cent of control.
Test [9] addresses T1, Protein kinase C epsilon type (Mus musculus). The test is described as follows: Inhibition of mouse PKC epsilon expressed in Sf9 cells at 100 uM. To be noted: values are per cent of control.
The target of test [10] is T2, Cyclin-dependent kinase 1/cyclin B (Homo sapiens). The experiment in a line: Inhibition of human CDK1/cycB expressed in Sf9 cells at 10 uM; values are per cent of control.
The target in test [11] is Protein kinase C alpha type (Mus musculus) (UniProt P20444). The experiment in a line: Inhibition of mouse PKC alpha expressed in Sf9 cells at 100 uM. To be noted: values are per cent of control.
Test [12] has the same target. The experiment in a line: Inhibition of mouse PKC alpha expressed in Sf9 cells at 10 uM; values are per cent of control.
The target of test [13] is T3, Protein kinase C iota type (Homo sapiens) (UniProt P41743).
T3 sequence (whole entry): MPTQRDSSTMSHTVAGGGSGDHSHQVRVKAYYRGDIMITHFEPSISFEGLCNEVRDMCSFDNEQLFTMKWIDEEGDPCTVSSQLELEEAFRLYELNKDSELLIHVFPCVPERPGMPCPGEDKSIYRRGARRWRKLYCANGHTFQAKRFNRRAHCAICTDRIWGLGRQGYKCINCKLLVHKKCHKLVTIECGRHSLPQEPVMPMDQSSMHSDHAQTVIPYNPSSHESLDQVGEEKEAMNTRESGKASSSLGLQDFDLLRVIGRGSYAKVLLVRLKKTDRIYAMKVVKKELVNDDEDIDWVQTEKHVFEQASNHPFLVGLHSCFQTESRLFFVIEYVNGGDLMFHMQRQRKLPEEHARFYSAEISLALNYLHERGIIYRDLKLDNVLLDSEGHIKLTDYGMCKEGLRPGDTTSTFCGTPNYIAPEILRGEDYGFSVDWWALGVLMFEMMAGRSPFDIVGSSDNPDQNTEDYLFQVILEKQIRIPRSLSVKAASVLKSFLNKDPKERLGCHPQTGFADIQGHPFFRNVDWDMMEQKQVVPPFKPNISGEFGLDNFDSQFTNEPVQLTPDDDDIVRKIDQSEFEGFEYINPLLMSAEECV
The experiment in a line: Inhibition of human PKC iota expressed in Sf9 cells at 10 uM; values are per cent of control.

Test [14] concerns the target Cyclin-dependent kinase 4/cyclin D1 (Homo sapiens) (UniProt P11802+P24385). The experiment in a line: Inhibition of human CDK4/cycD1 expressed in Sf9 cells at 100 uM; values are per cent of control.
Test [15] has as its target Cyclin-dependent kinase 2/cyclin E (Homo sapiens) (UniProt P24864+P24941+O96020). The experiment in a line: Inhibition of human CDK2/cycE expressed in Sf9 cells at 100 uM; values are per cent of control.
In test [16] the target is Protein kinase C gamma type (Rattus norvegicus) (UniProt P63319). The test is described as follows: Inhibition of rat PKC gamma expressed in Sf9 cells at 10 uM; values are per cent of control.
Test [17] has as its target Receptor tyrosine-protein kinase erbB-2 (Homo sapiens) (UniProt P04626). The experiment in a line: Inhibition of human ERBB2 expressed in Sf9 cells at 100 uM; values are per cent of control.

Activity calls are given as the source filed them. The rule behind the calls is not given here.

Sequence of Receptor tyrosine-protein kinase erbB-2 (Homo sapiens) (P04626 whole entry): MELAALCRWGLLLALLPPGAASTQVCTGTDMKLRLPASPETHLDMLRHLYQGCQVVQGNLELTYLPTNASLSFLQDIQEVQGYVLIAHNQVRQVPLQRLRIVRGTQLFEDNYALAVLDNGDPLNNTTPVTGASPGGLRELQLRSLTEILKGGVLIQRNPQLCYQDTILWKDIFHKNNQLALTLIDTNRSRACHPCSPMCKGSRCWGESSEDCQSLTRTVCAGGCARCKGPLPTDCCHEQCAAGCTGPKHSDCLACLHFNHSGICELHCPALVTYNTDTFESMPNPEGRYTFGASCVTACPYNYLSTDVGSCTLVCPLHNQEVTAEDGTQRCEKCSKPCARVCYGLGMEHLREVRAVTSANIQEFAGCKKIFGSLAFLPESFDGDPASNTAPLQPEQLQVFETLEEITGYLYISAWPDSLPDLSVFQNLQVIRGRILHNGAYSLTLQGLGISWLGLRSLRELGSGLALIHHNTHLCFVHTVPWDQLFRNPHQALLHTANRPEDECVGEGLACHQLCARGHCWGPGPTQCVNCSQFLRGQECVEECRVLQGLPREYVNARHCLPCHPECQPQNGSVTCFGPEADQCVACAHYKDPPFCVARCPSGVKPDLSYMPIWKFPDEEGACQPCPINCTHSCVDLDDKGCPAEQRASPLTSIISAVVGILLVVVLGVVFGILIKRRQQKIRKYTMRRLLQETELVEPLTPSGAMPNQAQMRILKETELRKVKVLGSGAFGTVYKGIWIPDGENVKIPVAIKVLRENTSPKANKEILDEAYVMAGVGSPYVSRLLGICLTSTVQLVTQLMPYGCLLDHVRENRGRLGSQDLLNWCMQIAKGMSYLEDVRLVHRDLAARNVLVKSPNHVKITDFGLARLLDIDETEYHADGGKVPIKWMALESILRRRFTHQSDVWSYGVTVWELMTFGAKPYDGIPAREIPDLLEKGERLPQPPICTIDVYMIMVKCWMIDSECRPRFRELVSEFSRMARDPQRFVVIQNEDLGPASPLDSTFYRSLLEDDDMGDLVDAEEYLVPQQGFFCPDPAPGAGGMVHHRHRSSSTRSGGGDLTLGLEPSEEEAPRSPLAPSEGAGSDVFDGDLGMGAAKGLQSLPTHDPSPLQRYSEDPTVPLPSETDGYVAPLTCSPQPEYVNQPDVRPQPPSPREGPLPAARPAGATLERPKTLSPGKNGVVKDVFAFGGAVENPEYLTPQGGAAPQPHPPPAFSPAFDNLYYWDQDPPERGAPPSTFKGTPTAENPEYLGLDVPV
Sequence of Tubulin (Sus scrofa) (P02550 whole entry, looked up): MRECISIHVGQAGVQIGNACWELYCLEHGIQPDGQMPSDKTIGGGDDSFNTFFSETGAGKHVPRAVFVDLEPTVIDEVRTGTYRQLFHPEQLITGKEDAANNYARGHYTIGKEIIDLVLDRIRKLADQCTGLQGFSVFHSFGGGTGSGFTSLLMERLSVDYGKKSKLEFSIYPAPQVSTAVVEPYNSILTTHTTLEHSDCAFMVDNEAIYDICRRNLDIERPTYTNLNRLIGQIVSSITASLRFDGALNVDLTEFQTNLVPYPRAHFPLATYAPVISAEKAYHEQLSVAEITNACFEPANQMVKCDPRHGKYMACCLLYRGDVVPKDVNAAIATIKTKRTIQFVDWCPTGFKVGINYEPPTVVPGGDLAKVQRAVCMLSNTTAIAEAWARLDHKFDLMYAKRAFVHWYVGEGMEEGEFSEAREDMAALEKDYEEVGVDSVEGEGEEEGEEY
Sequence of Tubulin (Sus scrofa) (P02554 whole entry, looked up): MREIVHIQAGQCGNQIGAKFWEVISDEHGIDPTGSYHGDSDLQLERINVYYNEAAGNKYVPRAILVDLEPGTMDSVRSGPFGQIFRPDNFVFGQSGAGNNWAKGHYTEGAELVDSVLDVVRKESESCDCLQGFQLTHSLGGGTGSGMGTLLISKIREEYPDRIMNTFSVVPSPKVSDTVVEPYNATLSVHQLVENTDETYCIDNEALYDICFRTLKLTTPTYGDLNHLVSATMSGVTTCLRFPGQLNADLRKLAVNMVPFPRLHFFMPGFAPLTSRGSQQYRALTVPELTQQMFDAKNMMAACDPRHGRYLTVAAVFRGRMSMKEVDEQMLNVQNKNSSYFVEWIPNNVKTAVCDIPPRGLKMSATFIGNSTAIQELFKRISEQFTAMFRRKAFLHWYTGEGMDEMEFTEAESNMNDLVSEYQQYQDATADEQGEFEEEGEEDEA
Sequence of Angiopoietin-1 receptor (Homo sapiens) (Q02763 whole entry): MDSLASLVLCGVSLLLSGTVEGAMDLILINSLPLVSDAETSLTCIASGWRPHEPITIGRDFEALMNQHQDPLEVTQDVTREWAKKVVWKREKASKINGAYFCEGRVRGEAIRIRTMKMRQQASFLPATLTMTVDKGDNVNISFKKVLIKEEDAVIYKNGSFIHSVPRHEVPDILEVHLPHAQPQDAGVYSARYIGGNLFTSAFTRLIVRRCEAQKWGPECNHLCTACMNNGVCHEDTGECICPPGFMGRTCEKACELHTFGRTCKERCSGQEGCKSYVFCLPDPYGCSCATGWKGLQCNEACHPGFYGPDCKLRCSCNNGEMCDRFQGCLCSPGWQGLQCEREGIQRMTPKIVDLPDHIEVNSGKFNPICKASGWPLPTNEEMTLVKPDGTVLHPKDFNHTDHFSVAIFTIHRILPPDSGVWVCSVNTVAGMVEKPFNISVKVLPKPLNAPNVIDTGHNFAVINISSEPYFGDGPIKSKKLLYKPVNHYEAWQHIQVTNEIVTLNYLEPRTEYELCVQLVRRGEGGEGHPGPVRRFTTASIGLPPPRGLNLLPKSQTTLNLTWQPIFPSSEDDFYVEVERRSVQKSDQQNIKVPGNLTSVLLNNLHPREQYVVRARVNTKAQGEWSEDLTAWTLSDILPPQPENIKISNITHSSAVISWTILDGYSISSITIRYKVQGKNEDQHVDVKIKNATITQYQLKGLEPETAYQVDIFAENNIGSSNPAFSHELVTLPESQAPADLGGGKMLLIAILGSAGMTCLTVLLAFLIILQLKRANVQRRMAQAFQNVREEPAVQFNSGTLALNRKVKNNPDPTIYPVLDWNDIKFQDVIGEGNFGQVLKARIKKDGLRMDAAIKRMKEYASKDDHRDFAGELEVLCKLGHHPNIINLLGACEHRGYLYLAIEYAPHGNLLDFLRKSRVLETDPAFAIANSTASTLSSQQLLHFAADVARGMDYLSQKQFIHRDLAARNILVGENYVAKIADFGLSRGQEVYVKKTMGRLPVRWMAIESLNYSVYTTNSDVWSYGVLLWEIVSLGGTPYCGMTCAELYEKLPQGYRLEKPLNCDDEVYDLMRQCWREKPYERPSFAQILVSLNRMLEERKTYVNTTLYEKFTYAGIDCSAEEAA

Take `COc1cc(C2=C(c3cc[nH]c3)C(=O)NC2=O)cc(OC)c1OC`: the residual activity in [1] stood at 91%; in test [2], 62%; in test [3] it was 77%; in [4], 101%; in [5], 93%; in test [7] it was 80%. The residual activity was 17% in [8]; 61% in [9]; 99% in test [10]; 67% in test [11]; 62% in [12]; 92% in test [13]. The residual activity in test [14] stood at 64%; in test [15], 71%; in test [16], 99%; in [17] it was 93%. Further, the inhibition result in test [6] is “inactive”.
